# Test results published in ChEMBL document CHEMBL5108008, “Drug screening approach against mycobacterial fatty acyl-AMP ligase FAAL32 renews the interest of the salicylanilide pharmacophore in the fight against tuberculosis” (Bioorg Med Chem, 2022).
# Counter-ions that a name gives are not always drawn.
# Columns and labels:
# [1] = system: Mycobacterium tuberculosis; assay: Antimicrobial activity against Mycobacterium tuberculosis H37Rv incubated for 24 hrs and measured by MTT assay; assay type: functional
# How it was run: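 Pellicle-grown Mtb bacilli were vortexed with glass beads, clumps removed by slow spin, and set to A600 0.1 in 7H9/0.2% glycerol. 2 µL compound in DMSO (1 mM, or 2-fold serial dilutions) went into 100 µL broth with 100 µL bacteria. Plates ran 6 d at 37 °C, then MTT (1 mg/mL) for 24 h, SDS solubilisation and A570. MIC was the lowest concentration inhibiting growth versus the untreated control.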
# [2] = molecular target: T1, Long-chain-fatty-acid--AMP ligase FadD32 (Mycobacterium tuberculosis (strain ATCC 25618 / H37Rv)) (UniProt O53580); assay: Binding affinity to Mycobacterium tuberculosis FAAL32 assessed as change in melting temperature at 2.5 uM by NanoDSF assay
# T1 sequence (whole entry): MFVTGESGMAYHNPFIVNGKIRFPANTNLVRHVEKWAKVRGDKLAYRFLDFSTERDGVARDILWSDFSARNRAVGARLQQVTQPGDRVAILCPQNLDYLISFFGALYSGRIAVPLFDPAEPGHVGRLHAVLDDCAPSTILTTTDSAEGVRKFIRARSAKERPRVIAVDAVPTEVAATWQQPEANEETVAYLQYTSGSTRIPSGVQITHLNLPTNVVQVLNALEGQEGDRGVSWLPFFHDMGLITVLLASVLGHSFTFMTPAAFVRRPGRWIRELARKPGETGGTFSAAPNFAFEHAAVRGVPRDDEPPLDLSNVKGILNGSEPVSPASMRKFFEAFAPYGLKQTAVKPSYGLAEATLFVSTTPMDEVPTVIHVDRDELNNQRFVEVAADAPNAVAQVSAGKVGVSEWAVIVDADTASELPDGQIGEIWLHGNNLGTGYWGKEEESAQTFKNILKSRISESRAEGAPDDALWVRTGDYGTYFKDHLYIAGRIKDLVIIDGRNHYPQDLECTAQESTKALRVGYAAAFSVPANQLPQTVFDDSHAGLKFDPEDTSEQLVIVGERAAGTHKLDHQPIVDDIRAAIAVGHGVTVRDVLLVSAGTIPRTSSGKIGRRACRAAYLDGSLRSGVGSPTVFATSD
# How it was run: (§1)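 nanoDSF used 0.5 µM purified FAAL32 with ligand at 0.5–10 µM in 50 mM HEPES pH 7.5, 500 mM NaCl, 5% DMSO. Samples sat 5 min at RT, then were heated 20–70 °C at 1 °C/min. Tm came from the F350/F330 fluorescence ratio; the DMSO-only protein was the reference.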
# [3] = molecular target: T2, Long-chain-fatty-acid--AMP ligase FadD32 (Mycobacterium tuberculosis (strain ATCC 25618 / H37Rv), UniProt O53580); assay: Inhibition of Mycobacterium tuberculosis FAAL32 using AMPC12 as substrate incubated for 50 mins and measured by spectrophotometric assay
# T2 sequence (O53580 whole entry): T1 sequence (whole entry)
# How it was run: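 Purified Mtb FAAL32 was run with lauric acid and ATP in HEPES pH 7.5, MgCl2, DTT and detergent. Pyrophosphatase coupling converted released PPi to Pi, read after 50 min as A630 with a phosphate colour reagent against a Pi calibration curve. Compounds (final 0.5–66 µM, DMSO) were added before the enzyme. IC50 came from a sigmoidal fit of percent inhibition.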
# [4] = molecular target: T1, Long-chain-fatty-acid--AMP ligase FadD32 (Mycobacterium tuberculosis (strain ATCC 25618 / H37Rv)); assay: Binding affinity to Mycobacterium tuberculosis FAAL32 assessed as change in melting temperature at 5 uM by NanoDSF assay; how it was run: as §1
Molecule,MIC [1],also measured
CCCCCCCCCCCCCCCC[N+](C)(C)CCN(Cc1ccc(OC)cc1)c1ncccn1 [THONZONIUM BROMIDE],> 1 µM,
O=C(Nc1cc(Cl)cc(Cl)c1O)c1c(O)c(Cl)cc(Cl)c1Cl [OXYCLOZANIDE],0.32 µM,
O=C(Nc1ccc(Oc2ccc(Cl)cc2)c(Cl)c1)c1cc(I)cc(I)c1O [RAFOXANIDE],0.08 µM,ΔTm [2]: 2.7 °C
Clc1ccc(COC(Cn2ccnc2)c2ccc(Cl)cc2Cl)c(Cl)c1 (stereo unspecified) [MICONAZOLE],> 1 µM,
Cc1cc(C(C#N)c2ccc(Cl)cc2)c(Cl)cc1NC(=O)c1cc(I)cc(I)c1O (stereo unspecified) [CLOSANTEL],0.08 µM,IC50 [3]: 7.7 µM; ΔTm [4]: 2.7 °C
CC(C)(O)c1ccccc1CC[C@@H](SCC1(CC(=O)O)CC1)c1cccc(/C=C/c2ccc3ccc(Cl)cc3n2)c1 [MONTELUKAST],> 1 µM,
NNC(=O)c1ccncc1 [ISONIAZID],0.6 µM,
VERTEPORFIN,> 1 µM,
O=C(Nc1ccc([N+](=O)[O-])cc1Cl)c1cc(Cl)ccc1O [NICLOSAMIDE],< 0.4 µM,
CC(=O)Oc1ccccc1C(=O)Nc1ncc([N+](=O)[O-])s1 [NITAZOXANIDE],10 µM,
Oc1c(Cl)cc(Cl)c(Cl)c1Cc1c(O)c(Cl)cc(Cl)c1Cl [HEXACHLOROPHENE],0.08 µM,
CCCCC(CC)CNC(=N)NC(=N)NCCCCCCNC(=N)NC(=N)NCC(CC)CCCC (stereo unspecified) [ALEXIDINE DIHYDROCHLORIDE],> 1 µM,
O=C(O)c1cn(C2CC2)c2cc(N3CCNCC3)c(F)cc2c1=O [CIPROFLOXACIN],1.25 µM,
